Assays:
[1] = system: SH-SY5Y human neuroblastoma cells stably expressing GLuc-SERCaMP; assay: GLuc-SERCaMP assay; assay type: cell-based; settings: 4 h, read-out: EC50, GLuc-SERCaMP secretion in response to thapsigargin
Sprague-Dawley rats = settings: for Bederson’s neurological score: rat, intracerebroventricular 15 min prior to 60 min MCAo, vs vehicle
[2] = CD-1 mice; value for 686 in brain
[3] = system: C57Bl/6J male mice on high fat diet; assay: Metabolic testing in Diet Induced Obese; settings: DIO mice, 12 mg/kg i.p. daily; for fasting insulin / insulin resistance index (HOMA-IR): vs vehicle
[4] = system: SH-SY5Y-GLuc-SERCaMP cells; assay: SERCaMP assay, acute treatment paradigm; assay type: cell-based, human; settings: 30 μM compound; 200 nM thapsigargin; measured 8 h after thapsigargin
[5] = system: ER calcium store in SH-SY5Y cells; assay: GCaMPer ER calcium assay; assay type: cell-based, human; settings: 16 hour pre-treatment; 50 nM thapsigargin, 30 min
[6] = system: UPRE-NLuc reporter in SH-SY5Y cells; assay: UPRE luciferase reporter assay; assay type: cell-based, human; settings: compound pre-treatment, then 100 nM thapsigargin
[7] = system: BiP, ERdj4, and ASNS mRNA in SH-SY5Y cells; assay: ER stress response transcriptional analysis; assay type: cell-based, human; settings: 30 μM compounds 16 h prior to 4 h 100 nM thapsigargin
Method in brief: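 SH-SY5Y cells were plated at 2.5×10^5 cells/500 μl in 24-well plates. Test compound (30 μM) was given 16 h before a 4 h exposure to 100 nM thapsigargin. Total RNA was isolated with on-column DNA digestion, and 0.5 μg was reverse-transcribed with cDNA diluted 1:20. BiP reports the ATF6 arm. Data are 2^-ddCq (n=6) versus thapsigargin only, by one-way ANOVA with Dunnett's test.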

[8] = system: BiP/GRP78 protein levels in SH-SY5Y-SERCaMP cells; assay: BiP immunoblot; assay type: cell-based, human; settings: 30 μM compounds 16 h prior to 4 h 100 nM thapsigargin
[9] = system: primary human skeletal muscle cells; assay: Human skeletal muscle exodosis assay; assay type: cell-based; settings: 30-minute pre-treatment; 100 nM thapsigargin, 8 h
Method in brief: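 Primary human myoblasts are grown in DMEM (4.5 g/L glucose) at 37°C and 5.5% CO2. They are plated at 7.3×10^3 cells/well on 3 mg/ml Matrigel-coated 96-well plates. Medium is sampled 4–8 h after thapsigargin. Secreted GLuc-SERCaMP is read as luminescence 8 h after 100 nM thapsigargin, after injecting 8 μM coelenterazine into 5 μl medium. n=11–12 wells per concentration.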

[10] = system: INS-1 832/13 pTetR TO shWfs1 cells; assay: Wolfram caspase 3/7 assay; assay type: cell-based, rat; settings: compounds and doxycycline for 48 h
[11] = system: SH-SY5Y-GLuc-SERCaMP cells; assay: Oxygen-glucose deprivation; assay type: cell-based, human; settings: 16 h hypoxia plus 24 h normoxia; for cell attachment and viability after OGD: drugs added at beginning of OGD
[12] = system: SH-SY5Y cells transfected with GLuc-ERS constructs; assay: GLuc-ERS; assay type: cell-based, human; settings: 20 μM
Method in brief: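 SH-SY5Y cells are reverse-transfected with GLuc-ERS reporter constructs: 5 × 10^4 cells are plated onto the transfection complexes in antibiotic-free medium and grown 48 h. OGD is 16 h hypoxia plus 24 h normoxia, with the test compound added at the start of OGD. GLuc is assayed in medium and lysates with coelenterazine. The secretion index is extracellular/intracellular GLuc. n=9–15 wells.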

SH-SY5Y cells = assay: Endogenous SERCaMPs; assay type: cell-based, human; settings: 20 μM
Method in brief: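 SH-SY5Y cells were seeded at 5×10^4 cells/well in 96-well plates and given 16 h hypoxia plus 24 h normoxia with test compound (20 μM). At reperfusion, medium was fully exchanged to phenol red-free, serum-free esterase buffer (NaCl, KCl, MgCl2, CaCl2, glucose, 20 mM HEPES), collected 8 h later, and mixed 1:1 with 100 μM fluorescein […] substrate ([…]). Fluorescence (ex 465/em 528) was read after 1 h. n=24 wells; two-way ANOVA.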

[13] = system: SH-SY5Y cells stably expressing a constitutively secreted GLuc (SH-SY5Y-GLuc); assay: SH-SY5Y-GLuc counterscreen; assay type: cell-based, human; settings: 19 h treatment
Method in brief: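 The counterscreen used SH-SY5Y cells expressing untagged, constitutively secreted Gaussia luciferase in 1536-well plates. Cells were exposed to test compound for 19 h, and GLuc was read from the medium. The ER-to-Golgi transport blocker brefeldin A (19 h) was titrated on each of eight plates as a control (n=2 per concentration).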

[14] = 16 h hypoxia plus 24 h normoxia

Row | Structure (SMILES) | Bederson’s neurological score (Sprague-Dawley rats) | SERCaMP release, compound added 30 min pre- to 2 hours post-thapsigargin [4] | SERCaMP release, compound added 4 hours post-thapsigargin [4] | effect on ER calcium (GCaMPer fluorescence) [5] | UPRE-NLuc activation [6] | GLuc-SERCaMP release in primary human skeletal muscle cells [9] | caspase 3/7 activation associated with Wfs1 knockdown [10] | GLuc-SERCaMP secretion after OGD [11] | cell attachment and viability after OGD [11] | other results
1 | C/C=C(/C)C(=O)O[C@H]1C(C)=C2[C@H]([C@@H]1OC(=O)CCCCCCC)[C@@](C)(OC(C)=O)C[C@H](OC(=O)CCC)[C@@]1(O)[C@H]2OC(=O)[C@@]1(C)O [Thapsigargin] |  |  |  |  |  |  |  |  |  | EC50 [1]: 112 nM
2 | CC(C)C[C@H]1C(=O)N2CCC[C@H]2[C@]2(O)O[C@](NC(=O)[C@@H]3C=C4c5cccc6c5c(c(Br)n6C(=O)C5CC5)C[C@H]4N(C)C3)(C(C)C)C(=O)N12.Cl [analog 686, (6aR,9R)-5-bromo-4-(cyclopropanecarbonyl)-N-((2R,5S,10aS,10bS)-10b-hydroxy-5-isobutyl-2-isopropyl-3,6-dioxooctahydro-8H-oxazolo[3,2-a]pyrrolo[2,1-c]pyrazin-2-yl)-7-methyl-4,6,6a,7,8,9-hexahydroindolo[4,3-fg]quinoline-9-carboxamide, HCl] | significant reduction |  |  |  |  |  |  |  |  | reduction of infarction volume compared with bromocriptine (Sprague-Dawley rats; rat MCAO): more effective than bromocriptine; metabolic conversion to the parent bromocriptine molecule [2]: < 1%
3 | CC(C)C[C@H]1C(=O)N2CCC[C@H]2[C@]2(O)O[C@](NC(=O)[C@@H]3C=C4c5cccc6c5c(c(Br)n6C(=O)NC5CC5)C[C@H]4N(C)C3)(C(C)C)C(=O)N12.Cl [analog 688, (6aR,9R)-5-bromo-N4-cyclopropyl-N9-((2R,5S,10aS,10bS)-10b-hydroxy-5-isobutyl-2-isopropyl-3,6-dioxooctahydro-8H-oxazolo[3,2-a]pyrrolo[2,1-c]pyrazin-2-yl)-7-methyl-6a,7,8,9-tetrahydroindolo[4,3-fg]quinoline-4,9(6H)-dicarboxamide, HCl] | significant reduction |  |  |  |  |  |  |  |  | metabolic conversion to the parent bromocriptine molecule [2]: no detectable conversion; change in body weight following the first week of injections [3]: did not show; cumulative caloric intake and energy expenditure during the three weeks of treatment [3]: did not show; fasting glucose levels at 4 hours [3]: reduced fasting glucose levels; food intake at the end of the second and third week of injections [3]: did not show; fasting insulin [3]: reduced; insulin resistance index (HOMA-IR) [3]: reduced
4 | CC(C)C[C@H]1C(=O)N2CCC[C@H]2[C@]2(O)O[C@](NC(=O)[C@@H]3C=C4c5cccc6[nH]c(Br)c(c56)C[C@H]4N(C)C3)(C(C)C)C(=O)N12 [bromocriptine] | significant reduction | inhibited SERCaMP release | inactive | stabilizing effect on ER calcium | diminished UPRE-NLuc activation | partially attenuated GLuc-SERCaMP release | reduced caspase 3/7 activation | decreased GLuc-SERCaMP secretion | improved cell attachment and viability | BiP mRNA levels [7]: reduced expression of BiP; BiP/GRP78 protein levels [8]: reduced thapsigargin-induced accumulation; thapsigargin-induced release of GLuc-ERS reporter proteins ([12]; 30 min pre-treatment, 200nM thapsigargin 8 h): broadly inhibited thapsigargin-induced release of the reporter proteins; OGD-induced release of GLuc-ERS reporter proteins [12, 14]: broadly reduced the OGD-induced release of the reporter proteins; thapsigargin-induced secretion of PDI, MANF, and carboxylesterases (SH-SY5Y cells; 0.5 h before or 1 h following 200 nM thapsigargin): reduced thapsigargin-induced secretion of all three proteins; OGD-induced release of carboxylesterases (SH-SY5Y cells; [14]): decreased; change in body weight following the first week of injections [3]: significant decrease in body weight; cumulative caloric intake and energy expenditure during the three weeks of treatment [3]: significantly higher; fasting glucose levels at 4 hours [3]: reduced fasting glucose levels; food intake at the end of the second and third week of injections [3]: elevated; glucose excursion AUC in glucose tolerance tests [3]: reduced the glucose excursion AUC; fasting insulin [3]: reduced; insulin resistance index (HOMA-IR) [3]: reduced
5 | C[C@@H]1C[C@@H]([C@H](O)CC2CC(=O)NC(=O)C2)C(=O)[C@@H](C)C1 [cycloheximide] |  |  |  |  |  |  |  |  |  | activity in the SH-SY5Y-GLuc counterscreen [13]: inhibitory activity
6 | O=C1CN(/N=C/c2ccc(-c3ccc([N+](=O)[O-])cc3)o2)C(O)=N1 [dantrolene] |  | inhibited SERCaMP release | inactive |  | inactive | partially attenuated GLuc-SERCaMP release |  | decreased GLuc-SERCaMP secretion | improved cell attachment and viability | 
7 | COc1ccc2c(c1)[C@]13CCCC[C@@H]1[C@H](C2)N(C)CC3 [dextromethorphan] |  | inhibited SERCaMP release | inactive | no effect | diminished UPRE-NLuc activation | partially attenuated GLuc-SERCaMP release |  |  |  | 
8 | COc1ccc([C@@H]2Sc3ccccc3N(CCN(C)C)C(=O)[C@@H]2OC(C)=O)cc1 [diltiazem] |  | inhibited SERCaMP release | inactive | no effect | inactive | partially attenuated GLuc-SERCaMP release | reduced caspase 3/7 activation | decreased GLuc-SERCaMP secretion | improved cell attachment and viability | 
9 | COc1ccc(CCN(C)CCCC(C#N)(c2ccc(OC)c(OC)c2)C(C)C)cc1OC (stereo not drawn) [verapamil] |  | inhibited SERCaMP release | inactive |  | diminished UPRE-NLuc activation | partially attenuated GLuc-SERCaMP release | reduced caspase 3/7 activation |  |  | BiP mRNA levels [7]: reduced expression of BiP

— paper PMC8545458 (Cell reports, 2021)
